Numbering of substitutions follows the chain as printed.
Assays:
Conditions in all cases: stereoisomer not certain
[1] = biological target: T1, OR2A12 (Homo sapiens) (UniProt Q8NGT7)
T1 sequence (whole entry): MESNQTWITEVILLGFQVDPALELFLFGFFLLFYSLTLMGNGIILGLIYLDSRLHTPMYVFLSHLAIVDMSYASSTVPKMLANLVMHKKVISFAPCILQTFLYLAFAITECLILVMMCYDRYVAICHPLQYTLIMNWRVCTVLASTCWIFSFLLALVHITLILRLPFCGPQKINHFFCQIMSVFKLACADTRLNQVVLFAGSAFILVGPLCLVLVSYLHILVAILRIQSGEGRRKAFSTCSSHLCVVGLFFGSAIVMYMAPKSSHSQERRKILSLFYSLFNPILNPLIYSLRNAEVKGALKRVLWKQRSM
Method in brief: (§1)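 Assay methods differ from source to source, frequently being transient luciferase assays in mammalian cell lines. For each receptor–molecule pair, the label responsive (active) applies when the original authors judged the measured signal statistically different from baseline, and non-responsive (inactive) applies otherwise.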

[2] = biological target: T2, OR2A14 (Homo sapiens) (UniProt Q96R47)
T2 sequence (whole entry): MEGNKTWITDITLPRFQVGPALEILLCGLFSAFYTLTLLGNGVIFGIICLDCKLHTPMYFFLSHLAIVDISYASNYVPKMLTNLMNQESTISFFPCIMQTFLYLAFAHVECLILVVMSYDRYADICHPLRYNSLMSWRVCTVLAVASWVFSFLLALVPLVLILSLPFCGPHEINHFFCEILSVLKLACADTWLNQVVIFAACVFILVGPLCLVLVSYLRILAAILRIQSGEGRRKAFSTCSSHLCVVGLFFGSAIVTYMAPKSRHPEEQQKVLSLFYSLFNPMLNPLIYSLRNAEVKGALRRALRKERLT
Method in brief: as §1

[3] = biological target: T3, OR2A2 (Homo sapiens) (UniProt Q6IF42)
T3 sequence (whole entry): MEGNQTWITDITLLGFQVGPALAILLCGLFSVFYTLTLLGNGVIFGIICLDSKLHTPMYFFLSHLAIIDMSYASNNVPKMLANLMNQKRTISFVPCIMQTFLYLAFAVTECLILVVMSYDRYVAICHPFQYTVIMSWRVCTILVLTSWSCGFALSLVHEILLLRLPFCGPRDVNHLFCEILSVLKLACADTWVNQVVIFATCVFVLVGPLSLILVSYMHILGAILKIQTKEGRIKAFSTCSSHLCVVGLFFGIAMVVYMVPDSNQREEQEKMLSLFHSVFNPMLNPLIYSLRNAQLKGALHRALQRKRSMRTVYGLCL
Method in brief: as §1

[4] = biological target: T4, OR2A25 (Homo sapiens) (UniProt A4D2G3)
T4 sequence (whole entry): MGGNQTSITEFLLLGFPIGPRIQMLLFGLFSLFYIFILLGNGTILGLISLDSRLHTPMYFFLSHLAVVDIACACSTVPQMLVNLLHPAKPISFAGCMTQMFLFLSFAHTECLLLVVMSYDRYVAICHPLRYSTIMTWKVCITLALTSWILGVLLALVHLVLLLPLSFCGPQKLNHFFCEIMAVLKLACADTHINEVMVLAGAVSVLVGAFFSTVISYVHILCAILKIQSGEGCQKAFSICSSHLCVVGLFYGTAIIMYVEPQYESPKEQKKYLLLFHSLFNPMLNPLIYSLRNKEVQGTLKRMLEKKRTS
Method in brief: as §1

[5] = biological target: T5, OR2A4 (Homo sapiens) (UniProt O95047)
T5 sequence (whole entry): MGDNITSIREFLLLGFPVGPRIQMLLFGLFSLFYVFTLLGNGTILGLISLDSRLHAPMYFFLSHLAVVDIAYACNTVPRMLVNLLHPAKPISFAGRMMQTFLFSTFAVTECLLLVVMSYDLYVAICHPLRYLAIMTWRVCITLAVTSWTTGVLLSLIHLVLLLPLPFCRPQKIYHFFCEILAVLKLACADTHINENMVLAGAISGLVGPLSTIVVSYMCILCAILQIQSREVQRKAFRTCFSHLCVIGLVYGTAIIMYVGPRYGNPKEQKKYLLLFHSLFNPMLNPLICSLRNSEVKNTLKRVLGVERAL
Method in brief: as §1

[6] = biological target: T6, OR2A5 (Homo sapiens) (UniProt Q96R48)
T6 sequence (whole entry): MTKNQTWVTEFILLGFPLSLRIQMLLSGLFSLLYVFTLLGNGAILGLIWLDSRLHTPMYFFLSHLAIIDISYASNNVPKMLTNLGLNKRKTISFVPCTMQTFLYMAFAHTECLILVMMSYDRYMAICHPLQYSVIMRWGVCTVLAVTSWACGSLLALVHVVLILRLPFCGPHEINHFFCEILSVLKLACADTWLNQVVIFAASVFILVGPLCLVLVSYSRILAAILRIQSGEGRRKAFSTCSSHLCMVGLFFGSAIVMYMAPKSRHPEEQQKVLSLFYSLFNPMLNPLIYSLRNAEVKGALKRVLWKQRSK
Method in brief: as §1

[7] = biological target: T7, OR2A7 (Homo sapiens) (UniProt Q96R45)
T7 sequence (whole entry): T5 sequence (whole entry) with R9T, R238C, V250F
Method in brief: as §1

[8] = biological target: T8, OR2AE1 (Homo sapiens) (UniProt Q8NHA4)
T8 sequence (whole entry): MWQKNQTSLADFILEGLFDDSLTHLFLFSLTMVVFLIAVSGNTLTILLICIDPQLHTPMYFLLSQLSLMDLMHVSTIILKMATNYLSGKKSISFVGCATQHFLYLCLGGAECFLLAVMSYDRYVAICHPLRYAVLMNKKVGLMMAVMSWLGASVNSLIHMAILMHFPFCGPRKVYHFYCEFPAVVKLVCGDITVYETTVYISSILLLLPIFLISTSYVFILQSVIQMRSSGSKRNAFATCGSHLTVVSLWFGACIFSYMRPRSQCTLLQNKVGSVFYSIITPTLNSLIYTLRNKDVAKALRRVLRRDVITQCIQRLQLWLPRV
Method in brief: as §1

[9] = biological target: T9, OR2AG1 (Homo sapiens) (UniProt Q9H205)
T9 sequence (whole entry): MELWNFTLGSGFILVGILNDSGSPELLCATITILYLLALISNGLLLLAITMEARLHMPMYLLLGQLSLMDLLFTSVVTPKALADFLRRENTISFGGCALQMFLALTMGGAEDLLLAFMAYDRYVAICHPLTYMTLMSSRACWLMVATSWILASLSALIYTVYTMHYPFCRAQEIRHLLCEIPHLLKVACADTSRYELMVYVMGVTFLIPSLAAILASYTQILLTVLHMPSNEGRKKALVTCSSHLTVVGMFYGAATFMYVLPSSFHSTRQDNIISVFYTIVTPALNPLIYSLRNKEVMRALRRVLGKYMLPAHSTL
Method in brief: as §1

[10] = biological target: T10, OR2AG2 (Homo sapiens) (UniProt A6NM03)
T10 sequence (whole entry): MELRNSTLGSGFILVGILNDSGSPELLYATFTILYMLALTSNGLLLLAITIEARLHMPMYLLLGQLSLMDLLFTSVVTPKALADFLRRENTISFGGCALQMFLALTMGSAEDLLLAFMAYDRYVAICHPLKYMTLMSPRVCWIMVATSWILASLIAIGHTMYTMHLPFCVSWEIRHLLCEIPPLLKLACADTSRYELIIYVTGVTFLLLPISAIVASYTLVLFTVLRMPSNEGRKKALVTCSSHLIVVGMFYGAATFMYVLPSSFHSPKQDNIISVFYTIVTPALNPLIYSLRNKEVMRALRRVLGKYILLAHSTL
Method in brief: as §1

[11] = biological target: T11, OR2AJ1 (Homo sapiens) (UniProt Q8NGZ0)
T11 sequence (whole entry): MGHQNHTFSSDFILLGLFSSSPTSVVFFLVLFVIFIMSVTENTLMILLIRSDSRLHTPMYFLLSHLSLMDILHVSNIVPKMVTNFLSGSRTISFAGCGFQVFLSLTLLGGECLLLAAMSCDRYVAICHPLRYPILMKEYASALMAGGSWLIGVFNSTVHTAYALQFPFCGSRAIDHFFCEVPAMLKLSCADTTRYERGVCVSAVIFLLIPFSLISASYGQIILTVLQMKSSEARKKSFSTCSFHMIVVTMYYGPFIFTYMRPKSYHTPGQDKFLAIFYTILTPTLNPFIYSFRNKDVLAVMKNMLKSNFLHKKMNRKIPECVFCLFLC
Method in brief: as §1

[12] = biological target: T12, OR2AK2 (Homo sapiens) (UniProt Q8NG84)
T12 sequence (whole entry): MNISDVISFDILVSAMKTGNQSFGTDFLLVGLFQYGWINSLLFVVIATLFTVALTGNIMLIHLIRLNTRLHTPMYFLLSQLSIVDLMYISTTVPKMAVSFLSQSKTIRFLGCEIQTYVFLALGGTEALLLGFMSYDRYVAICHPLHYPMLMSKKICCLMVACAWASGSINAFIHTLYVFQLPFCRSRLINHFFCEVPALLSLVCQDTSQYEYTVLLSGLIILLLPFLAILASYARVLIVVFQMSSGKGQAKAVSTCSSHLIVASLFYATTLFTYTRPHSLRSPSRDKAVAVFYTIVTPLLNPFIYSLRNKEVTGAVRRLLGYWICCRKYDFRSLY
Method in brief: as §1

[13] = biological target: T13, OR2AP1 (Homo sapiens) (UniProt Q8NGE2)
T13 sequence (whole entry): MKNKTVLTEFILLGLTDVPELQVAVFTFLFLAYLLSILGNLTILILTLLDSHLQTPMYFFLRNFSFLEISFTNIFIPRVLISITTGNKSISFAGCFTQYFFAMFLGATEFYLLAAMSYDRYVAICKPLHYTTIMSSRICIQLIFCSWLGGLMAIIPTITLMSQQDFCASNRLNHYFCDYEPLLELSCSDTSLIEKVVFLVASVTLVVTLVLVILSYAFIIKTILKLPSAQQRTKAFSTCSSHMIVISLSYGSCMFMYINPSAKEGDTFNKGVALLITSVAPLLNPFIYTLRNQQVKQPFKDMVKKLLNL
Method in brief: as §1

[14] = biological target: T14, OR2AT4 (Homo sapiens) (UniProt A6NND4)
T14 sequence (whole entry): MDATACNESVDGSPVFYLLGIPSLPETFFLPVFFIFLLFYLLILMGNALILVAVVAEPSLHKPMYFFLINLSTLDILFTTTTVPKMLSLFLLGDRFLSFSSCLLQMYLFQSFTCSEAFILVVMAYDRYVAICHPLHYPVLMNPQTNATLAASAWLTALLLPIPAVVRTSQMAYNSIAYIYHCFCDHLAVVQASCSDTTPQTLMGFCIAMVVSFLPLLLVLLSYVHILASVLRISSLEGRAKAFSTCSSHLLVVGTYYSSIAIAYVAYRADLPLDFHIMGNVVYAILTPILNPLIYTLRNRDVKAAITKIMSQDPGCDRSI
Method in brief: as §1

[15] = biological target: T15, OR2B11 (Homo sapiens) (UniProt Q5JQS5)
T15 sequence (whole entry): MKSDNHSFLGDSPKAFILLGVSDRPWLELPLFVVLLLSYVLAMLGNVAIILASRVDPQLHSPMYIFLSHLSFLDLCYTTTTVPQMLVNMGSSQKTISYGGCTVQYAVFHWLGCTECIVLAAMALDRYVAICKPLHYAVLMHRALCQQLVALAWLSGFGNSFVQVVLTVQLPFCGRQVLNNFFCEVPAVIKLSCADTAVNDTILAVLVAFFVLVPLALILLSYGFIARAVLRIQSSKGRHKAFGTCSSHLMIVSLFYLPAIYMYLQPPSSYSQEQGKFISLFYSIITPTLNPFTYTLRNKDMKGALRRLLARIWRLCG
Method in brief: as §1

[16] = biological target: T16, OR2B2 (Homo sapiens) (UniProt Q9GZK3)
T16 sequence (whole entry): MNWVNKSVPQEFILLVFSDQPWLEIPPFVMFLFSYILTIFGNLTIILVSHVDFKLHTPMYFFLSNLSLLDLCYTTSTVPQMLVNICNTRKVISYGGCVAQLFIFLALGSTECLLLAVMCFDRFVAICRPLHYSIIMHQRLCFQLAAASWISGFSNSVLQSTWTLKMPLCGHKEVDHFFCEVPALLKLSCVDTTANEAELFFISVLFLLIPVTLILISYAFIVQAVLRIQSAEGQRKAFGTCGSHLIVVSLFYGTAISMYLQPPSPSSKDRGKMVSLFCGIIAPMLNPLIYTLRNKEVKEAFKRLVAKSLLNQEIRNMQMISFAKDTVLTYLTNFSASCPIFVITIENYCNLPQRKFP
Method in brief: as §1

[17] = system: T17, OR2A1 T73A R74C S168C
T17 sequence (whole entry): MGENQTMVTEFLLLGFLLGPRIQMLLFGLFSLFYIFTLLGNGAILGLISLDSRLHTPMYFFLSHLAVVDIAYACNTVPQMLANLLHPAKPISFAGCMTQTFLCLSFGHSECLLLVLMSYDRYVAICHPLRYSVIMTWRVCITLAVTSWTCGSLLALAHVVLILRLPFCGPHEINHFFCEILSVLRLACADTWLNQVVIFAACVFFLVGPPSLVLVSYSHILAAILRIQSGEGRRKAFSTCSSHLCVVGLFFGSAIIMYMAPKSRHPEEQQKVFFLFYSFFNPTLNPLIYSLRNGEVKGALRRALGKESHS
Method in brief: as §1

[18] = system: T18, OR2A2
T18 sequence (whole entry): T3 sequence (whole entry) with F280L
Method in brief: as §1

[19] = system: T19, OR2A5 I126V A202S A255T
T19 sequence (whole entry): T6 sequence (whole entry) with I126V, A202S, A255T
Method in brief: as §1

[20] = system: T20, OR2A7
T20 sequence (whole entry): T5 sequence (whole entry) with R238C, V250F
Method in brief: as §1

Measured: odorant receptor agonist call

CC(CO)CS (stereo unspecified)
not listed: [17] | [18] | [19] | [20]
inactive: all other assays above

CCC(S)C(C)CO (stereo unspecified)
not listed: [17] | [18] | [19] | [20]
inactive: all other assays above

CCCCCCC(=O)[O-].[H+]
inactive: [7]

CC1CCCCCCCCCCCCC(=O)C1 (stereo unspecified)
not listed: [17] | [18] | [19] | [20]
inactive: all other assays above

CCC(O)CC
inactive: [7]

CCCCCCCCCCCCCCCC(=O)OCC
inactive: [7]

CC1=NC(C)C(C)S1 (stereo unspecified)
not listed: [11]
inactive: all other assays above

CCCCC(S)C(C)CO (stereo unspecified)
not listed: [17] | [18] | [19] | [20]
inactive: all other assays above

CCCC(S)CCOC(C)=O (stereo unspecified)
not listed: [11]
inactive: all other assays above

CC(=O)c1c(C)c([N+](=O)[O-])c(C(C)(C)C)c([N+](=O)[O-])c1C
not listed: [17] | [18] | [19] | [20]
inactive: all other assays above

Cc1cnc(C)c(C)n1
not listed: [11]
inactive: all other assays above

C=C(C)C1CC=C(C)CC1 (stereo unspecified)
inactive: [7]
